Measured values of several laboratories.
Each line is one published result; the experiments were not run side by side.

Compound	assay	system	setting	solubility
CCc1ccccc1-n1nc(C)c(C(=O)Nc2ccc3ccccc3n2)c1C	HPLC	PBS	6 h, pH 7.4	5.9 µg/mL
CC(=O)N[C@@H](CC(N)=O)C(=O)N[C@@H](CC(N)=O)C(=O)N[C@@H](CC(C)C)C(=O)N[C@H]1CSSC[C@@H](C(=O)N[C@H](C(N)=O)[C@@H](C)O)NC(=O)[C@H](CCCNC(=N)N)NC(=O)[C@H](Cc2c[nH]cn2)NC(=O)[C@H](C)NC(=O)CNC(=O)[C@H](Cc2c[nH]c3ccccc23)NC(=O)[C@H](CC(=O)O)NC(=O)[C@H](CCC(N)=O)NC(=O)[C@H](Cc2c[nH]c3ccccc23)NC(=O)[C@H](C(C)C)NC1=O		PBS	pH 7.4	3920 µg/mL
CN1CCN(C(=O)C2CCN(c3nccc4[nH]c(-c5ccc(F)c(F)c5)nc34)CC2)CC1	shake flask	aqueous buffer	pH 6.5	> 200 µM
CCOc1ccc2cc(-c3nn(CC4CC4)c(N)c3C(N)=O)cnc2c1		PBS	pH 6.5, 25 °C	26.5 µM
N=C(N)NCc1ccc(NC(=O)C23CC(C(=O)Nc4ccc(C5=CCN(C(=N)N)CC5)cc4)(C2)C3)cc1	shake flask	aqueous buffer	pH 7.4	770 µg/mL
O=C(Nc1ccc(F)cc1C(=O)O)c1ccc(-c2ccccc2)cc1	shake flask	aqueous buffer	24 h, pH 6.5, 25 °C	10 µM
Cc1cc(Nc2ccc(Cl)cc2)n2nc(C(C)C)nc2n1	nephelometry	aqueous buffer	pH 6.5	83 to 170 µM
Cc1c(F)cccc1NC(=O)Nc1ccc(Cl)c(S(=O)(=O)[C@H]2CCCNC2)c1O		aqueous buffer	4 h, pH 10	68 µg/mL
COc1cccc2c(NCc3ccccc3)nc(N3CCNc4ccccc43)nc12		aqueous buffer	pH 6.2	10.2 µg/mL
COc1cc(OC)cc(N(CCNC(C)C)c2ccc3ncc(-c4cnn(C)c4)nc3c2)c1		aqueous buffer	pH 9.61	1 µg/mL
COCc1nc2nc(C)cc(Nc3ccc(C(F)(F)F)cc3)n2n1	nephelometry	aqueous buffer	pH 6.5	150 to 300 µM
OCc1n(Cc2ccc3ccccc3c2)cc[n+]1Cc1ccc2ccccc2c1.[Br-]		water		< 500 µg/mL
CS(=O)(=O)c1ccc2c(c1)nc(C1CCNCC1)n2Cc1ccccc1.Cl	shake flask	aqueous buffer	20 h, pH 6.5, 25 °C	200 µM
CC(C)[C@@H]1CC[C@@H](C)CC1=O		PBS	48 h, pH 7.4, 25 °C	3000 µM
COc1cccc(OC)c1-c1nc(C(=O)N[C@@H](CC(C)C)C(=O)O)cn1-c1cccc2ccccc12		aqueous buffer	pH 7.4	> 145 µg/mL
O=C1NCCc2nc(OCc3cccc(F)c3)ccc21		FaSSIF	24 h, pH 7.2	114 µM
Brc1ccccc1CNc1nc(NCc2ccccc2)c2ccccc2n1		aqueous buffer	pH 5	0.21 µg/mL
O=C(Nc1c2c(cc3c1CCC3)CCC2)NS(=O)(=O)/C=C/c1nccs1		PBS	24 h, pH 6.8, 37 °C	646 µg/mL
CN(C)CCCN1c2ccccc2Sc2ccc(Cl)cc21		FaSSIF	24 h, pH 7.4, 37 °C	810 µg/mL
Clc1ccc2c(c1)nc(NCCN1CCOCC1)n2Cc1ccccc1	shake flask	aqueous buffer	20 h, pH 6.5, 25 °C	53 µM
CCOc1ccc2cc(-c3nn(CC(C)(C)CO)c(N)c3C(N)=O)cnc2c1		PBS	pH 6.5, 25 °C	> 100 µM
CCc1nc2nc(C)cc(Nc3ccc(S(F)(F)(F)(F)F)cc3)n2n1	nephelometry	aqueous buffer	pH 6.5	34 to 66 µM
CC(C)CC(=O)N1CCC[C@H](COc2cccc3c2C(N)=NS(=O)(=O)N3)C1		aqueous buffer	pH 7.1	240 µM
Cc1cc(Nc2ccc(S(F)(F)(F)(F)F)cc2)n2nc(C(F)(F)F)nc2n1	nephelometry	aqueous buffer	pH 6.5	30 to 60 µM
COC(=O)Nc1nc2cc(C(=O)c3ccc(F)cc3)ccc2[nH]1		water	24 h	< 1 µg/mL
CN(CCOc1ccc(CC2SC(=O)NC2=O)cc1)c1ccccn1 (stereo not shown)		aqueous buffer	pH 7.4	≥ 144 µM
CN1CCC(N2CCN(c3nccc4[nH]c(-c5ccc(F)c(F)c5)nc34)CC2)CC1	shake flask	aqueous buffer	pH 6.5	> 200 µM
CCOc1ccc2cc(-c3nn(CC(C)(C)CO)c(N)c3C(N)=O)ccc2n1		PBS	pH 6.5, 25 °C	> 100 µM

Compound	assay	system	setting	solubility
CN1CCN(CC2CCN(c3nccc4[nH]c(-c5cccc(OC(F)(F)F)c5)nc34)CC2)CC1	shake flask	aqueous buffer	pH 6.5	> 200 µM
NCCCCNc1nc2cc(Cl)ccc2n1Cc1ccccc1	shake flask	aqueous buffer	20 h, pH 6.5, 25 °C	≥ 200 µM
NC(=O)c1ccc(N(Cc2ccc(C3CCCCC3)cn2)C(=O)[C@H]2CCN2S(=O)(=O)c2c(F)c(F)c(F)c(F)c2F)cc1O		simulated gastric fluid		107 µg/mL
Brc1cccc(Nc2nc(NCc3ccccc3)c3ccccc3n2)c1		aqueous buffer	pH 6.2	0.01 µg/mL
O=C(NCCN1CCCC1)c1cc(-c2ccc(CN3CCOCC3)cc2)nc2ccc(F)cc12.O=C(O)C=CC(=O)O		simulated gastric fluid	pH 2, 37 °C, acidic	> 6490 µM
COc1cccc(OC)c1-c1cc(C(=O)N[C@@H](CC(C)C)C(=O)O)nn1-c1ccnc2cc(Cl)ccc12		aqueous buffer	pH 6.2	> 155 µg/mL
Cc1cc(F)cc(Nc2nc(NCc3ccccc3)c3ccccc3n2)c1		aqueous buffer	pH 5	0.05 µg/mL
CCOc1ccc2cc(-c3nn(C4CCCCCC4)c(N)c3C(N)=O)ccc2n1		PBS	pH 6.5, 25 °C	46.5 µM
O=C(CCCCCCC(=O)Nc1ccccc1)NO		simulated gastric fluid	48 h, pH 2, 25 °C, acidic	160 µg/mL
OCCOc1cccc2c(NCc3ccccc3)nc(N3CCOc4ccccc43)nc12		aqueous buffer	pH 6.2	0.48 µg/mL
CCC(C)n1ncn(-c2ccc(N3CCN(c4ccc(OCC5COC(Cn6cncn6)(c6ccc(Cl)cc6Cl)O5)cc4)CC3)cc2)c1=O (stereo not shown)		aqueous buffer	pH 6	2.5 µg/mL
CC(C(=O)O)c1ccc(-c2ccccc2)c(F)c1 (stereo not shown)		PBS	pH 7.4	4490 µg/mL
CCCn1nc(C(=O)N2CCCCC2)c2c1CCC(N(C)Cc1ccc(F)cc1)C2 (stereo not shown)		PBS	16 h, pH 7.4	2420 µM
CCc1nc2ccc(Cl)cn2c1C(=O)NCc1ccc(N2CCC(c3ccc(OC(F)(F)F)cc3)CC2)cc1		PBS		61 µM
Cc1c(F)cccc1Nc1nc(NCc2ccccc2)c2ccccc2n1		aqueous buffer	pH 7.4	< 0.01 µg/mL
CC(C)c1cccc2c(-c3ccccc3)cc(-c3ccc(-c4ccc(C(=O)O)cc4)[nH]3)nc12		PBS	pH 7.4	71.6 µM
Cc1ccc(S(=O)(=O)NCc2ccc(C(=O)NCCN(Cc3ccccc3)C(C)C)cc2)cc1		aqueous buffer	pH 5	0.47 µg/mL
CCC(=O)O[C@]1(C(=O)SCF)[C@H](C)C[C@H]2[C@@H]3C[C@H](F)C4=CC(=O)C=C[C@]4(C)[C@@]3(F)[C@@H](O)C[C@@]21C		FaSSIF		3.12 µM
COC(=O)c1ccc2c(c1)nc(C1CCNCC1)n2Cc1ccccc1	shake flask	aqueous buffer	20 h, pH 6.5, 25 °C	200 µM
CN1CCN([C@H]2CC[C@H](Nc3nccc4[nH]c(-c5cc(F)cc(F)c5)nc34)CC2)CC1	shake flask	aqueous buffer	pH 6.5	> 200 µM
CC(C)N1CCN(Cc2cnc(-c3cc(-c4cccc5[nH]ccc45)cc4[nH]ncc34)o2)CC1		aqueous buffer	pH 10	1 µg/mL
CCOc1ccc2cc(-c3nn(C(C)(C)C)c(N)c3C(N)=O)ccc2n1		PBS	pH 6.5, 25 °C	83.5 µM
c1ccc(CNc2nc(N3CCNc4ccccc43)nc3ccccc23)cc1		aqueous buffer	pH 5	> 36 µg/mL
CCCN(C)Cc1cc(-c2[nH]c3cccc(F)c3c(=O)c2C)ccc1Cc1ccc(OC(F)(F)F)cc1		PBS	pH 7.4	< 0.2 µM
CCOc1nc2nc(C)cc(Nc3ccc(S(F)(F)(F)(F)F)cc3)n2n1	nephelometry	aqueous buffer	pH 6.5	4 to 8 µM
CCOC(=O)c1ccc(N)cc1		PBS	pH 7.4	890 µg/mL
COc1ccc(Nc2nc(NCc3ccccc3)c3ccccc3n2)cc1F		aqueous buffer	pH 6.2	0.03 µg/mL
